# Runt-SMMHC FRET: Runt domain-CBFb-SMMHC interaction inhibition. Q01196+Q13951. Cerulean-Runt/Venus-CBFb-SMMHC FRET ratio 530/480, 1 h. inhibition, % at 20 µM. actives 0.74% (n = 220,000);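 active means mean inhibition across duplicate retests at 20 µM reaching about 50%, limit read from the data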;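 further: 0% = DMSO wells and 100% = wells with excess untagged CBFb-SMMHC; inhibitors lower the FRET ratio by blocking Runt binding to CBFb-SMMHC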
# RanGTP-Imp inh: disruptors of Ran-importin-beta complex formation – biochemical, FRET, CFP-Ran, YFP-importin-beta, homogeneous, primary screen; cell-free CFP-Ran/YFP-importin-beta FRET ratio; inhibition, % (no concentration beside the values); AID 2216; actives 1.1% (n = 300,000);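 active means more than half of the replicate wells show a fall in the fluorescence ratio signal beyond about 16%, limit read from the data, passing the limit was not always enough; inconclusive means exactly half of the replicate wells pass the set limit; inactive means fewer than half of replicates pass the limit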;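 further: 0% = DMSO wells and 100% = Ran loaded with GDP instead of GTP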
# Runt-CBFb FRET: Runt domain-CBFb interaction inhibition; Cerulean-Runt/Venus-CBFb FRET ratio 530/480, 1 h; Q01196+Q13951; inhibition, % at 20 µM; actives 0.46% (n = 220,000); AID 1496;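 active means inhibition over about 50% at 20 µM in the single-dose screen, limit read from the data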;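 further: 0% = DMSO wells and 100% = excess unlabeled CBFb competitor control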
#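 Buffer or medium: Tris pH 7.5 buffer with BSA. Assay system: Cerulean-labeled Runt domain protein. Amount: each fluorescent fusion protein 100 nM. Read-out basis: loss of energy transfer signal. Incubation: 1 h compound exposure, room temperature. Probe or stimulus: Venus-CBFb binding partner, 100 nM. Detection: FRET, excitation 422 nm, emission at 530 and 480 nm.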
# Pemphigus Ab inh: human desmoglein-3 autoantibody binding inhibition. P32926. binding (percent of control), % at 10 µM. actives 0.48% (n = 310,000). AID 588358. DSG3-coupled beads, scFv-anti-DSG3-GFP binding, flow cytometry; hits give low values;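 active means binding more than 3 SD below its plate's average and above zero; inconclusive means below that plate limit but binding exactly zero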;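 further: hits lower antibody fragment binding to DSG3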
# Hck Nef HTS: human Hck-Nef kinase inhibition | Recombinant Hck-YEEI plus Nef, Z-Lyte FRET kinase assay | inhibition, % at 20 µM | P08631 | actives 0.68% (n = 220,000) | AID 463187;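 active means Hck-Nef kinase inhibition above about 50%, limit read from the data; inactive means inhibition below that limit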;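 further: 0% = DMSO with Hck plus Nef and 100% = Hck alone without Nef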
# Target sequence (P08631 whole entry, looked up): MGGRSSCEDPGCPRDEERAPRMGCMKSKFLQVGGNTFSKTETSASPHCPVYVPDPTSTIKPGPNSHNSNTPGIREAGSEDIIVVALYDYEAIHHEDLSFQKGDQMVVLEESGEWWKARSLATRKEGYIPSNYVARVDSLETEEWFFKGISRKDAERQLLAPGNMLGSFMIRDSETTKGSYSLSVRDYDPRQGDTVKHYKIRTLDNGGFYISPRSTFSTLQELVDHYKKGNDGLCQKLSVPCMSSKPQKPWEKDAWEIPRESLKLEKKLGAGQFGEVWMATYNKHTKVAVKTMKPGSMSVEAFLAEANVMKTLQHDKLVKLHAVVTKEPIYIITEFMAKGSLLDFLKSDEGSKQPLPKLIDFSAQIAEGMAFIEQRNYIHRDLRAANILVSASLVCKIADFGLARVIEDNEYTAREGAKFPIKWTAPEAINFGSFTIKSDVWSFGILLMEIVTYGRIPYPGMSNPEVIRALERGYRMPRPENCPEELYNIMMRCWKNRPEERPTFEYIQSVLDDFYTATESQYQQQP
# pCIP destab: compounds decreasing mouse p/CIP protein stability; F442A p/CIP-EGFP cells, EGFP fluorescence, 16 h; decrease of EGFP signal, % at 10 µM; actives 0.01% (n = 290,000); AID 1984;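 active means EGFP signal decrease of at least 30% at 10 µM or well 3 SD below plate mean, unless failing retest; inactive means the rest, including hits failing retest or dose response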
# * marks the source's active call; other numbers are inactive results; u = inconclusive; x = no result shown; ! = repeats disagree. An excerpt weighted towards active compounds, which were near 2.1% of everything screened.
SMILES,Runt-SMMHC FRET,RanGTP-Imp inh,Runt-CBFb FRET,Pemphigus Ab inh,Hck Nef HTS,pCIP destab
CCN1C(=O)c2cccc3c(S(=O)(=O)NCc4ccccn4)ccc1c23,57.2,22.9*,-20.1,114.3,-0.1,11.0
O=C(Nc1cccnc1)c1ccc2nc(-c3ccccc3)c(-c3ccccc3)nc2c1,-4.2,3.7,-3.7,195.6,21.2,-9.8
O=C(CN1C(=O)CSc2ccc(S(=O)(=O)N3CCOCC3)cc21)N1CCCCC1,x,62.1*,x,90.0,x,9.3
COc1ccc(NC(=O)c2nc[nH]c2C(=O)N2CCN(C(=O)OC(C)(C)C)CC2)cc1,0.4,24.7*,-0.2,101.6,30.2,2.1
O=C(CSc1nc2nc(-c3cccs3)cc(C(F)(F)F)c2c(=O)[nH]1)Nc1c(F)c(F)c(F)c(F)c1F,5.4,0.5,3.8,107.9,30.0,-13.3
COc1ccccc1N(CC(=O)N/N=C/c1c(O)ccc2ccccc12)S(C)(=O)=O,52.6*,1.7,36.0,100.6,3.2,-1.7
COc1ccc(C(=O)NCCCn2nc(C)cc2C)cc1S(=O)(=O)N1CCOCC1,x,x,x,107.2,x,x
COCCn1c(C)cc2c(c1=O)C(c1ccccc1F)C(C#N)=C(N)O2 (configuration not stated),32.8,63.0*,6.0,98.9,-0.1,0.9
CCN(CC(=O)NCc1ccc(F)cc1)CC(=O)Nc1ccc(S(=O)(=O)N2CCCC2)cc1,-0.1,17.0*,-4.8,102.4,25.6,9.3
CCc1ccc(CN2CCC(Oc3ccc(C(=O)N4CCCC4)cc3)CC2)cc1,x,3.8,x,114.9,x,-1.6
Cc1c(Cc2ccccc2)c(NCCN(C)C)n2c(nc3ccccc32)c1C#N,80.8*,26.3*,29.7,102.5,13.1,10.1
N#CC1=C(N)Oc2cc(N)ccc2C1c1cccnc1 (configuration not stated),-3.5,23.7*,-4.2,103.9,0.1,-0.1
CC(=O)Nc1ccc(NC(=O)CSc2nnc(-c3ccc4c(c3)OCO4)o2)cc1,x,x,x,-14.9*,x,x
COCCCNC(=S)N1CCCN(c2nc3cc(C)c(C)cc3cc2C#N)CC1,21.1,56.6*,15.8,101.3,26.4,-2.8
C=CC[C@]12CCc3sccc3C1N(c1ccc(C(=O)OCC)cc1)C2=O (some centres not stated),x,x,x,98.8,x,x
COC(=O)Cn1c2ccccc2c2nc3ccccc3nc21,x,10.8,x,109.5,x,-12.7
O=C(NCc1ccccc1)C1CCCC1,x,1.6,x,x,x,-35.7
Cc1ccc2c(=O)n3c(nc2c1)C(C)NC(=O)c1cccnc1-3 (configuration not stated),x,x,x,111.0,x,x
C=CCN1C(=O)/C(=C2/Sc3ccccc3N2C)SC1=Nc1ccccc1C,-2.2,1.3,-2.4,83.0,1.3,46.8
Cc1cccc(C(=O)N=c2c(C#N)cc3c(=O)n4cccc(C)c4nc3n2Cc2ccco2)c1,x,111.8*,95.2*,80.3,27.7,-2.4
O=C(CC1C(=O)NCCN1Cc1cccc(C(F)(F)F)c1)NC1CCCCCC1 (configuration not stated),x,-5.2,x,106.9,x,-0.4
CCCSc1nc2cc(C)c(C)cc2n1CC(C)O (configuration not stated),-3.6,u,-0.3,115.5,-4.7,17.4
COC(=O)c1c(C)c2c(C)cc3ccccn3c-2c1C(=O)OC,-33.5,-1.2,-8.8,105.9,-2.6,-19.7
COCCNS(=O)(=O)c1ccc2c3c(cccc13)C(=O)N2C,90.5,22.5*,-15.4,102.8,-46.4,-5.4
COCCCNC(=O)c1c(N)n(/N=C/c2cccs2)c2nc3ccccc3nc12,58.5*,11.2,87.7*,79.0*,13.2,-4.4
SMILES,Runt-SMMHC FRET,RanGTP-Imp inh,Runt-CBFb FRET,Pemphigus Ab inh,Hck Nef HTS,pCIP destab
O=C1S/C(=C\C=C\c2ccco2)C(=O)N1c1ccc(O)cc1,0.0,-3.5,15.1,x,6.1,10.5
Oc1ccc2ccccc2c1/C=N/n1cnnc1,115.5*,3.3,66.7*,99.5,-3.2,-1.3
COc1ccccc1NC(=O)COC(=O)C1=NN(c2ccccc2)C(=O)CC1,x,x,x,94.5,x,x
CC(/C=C/c1ccc2c(c1)OCO2)=N\NC(=O)c1cccc([N+](=O)[O-])c1,-4.8,-0.6,2.5,84.1*,0.6,2.9
CCN1CCN(Cc2c(O)ccc3c2O/C(=C\c2ccccc2)C3=O)CC1,88.4*,-1.7,-64.8,102.9,3.5,-3.3
CCc1nnc(NC(=O)CSc2nc3ccccc3s2)s1,-51.7,-0.9,-0.6,82.4,1.4,3.3
CC(=O)c1nn(-c2cccc(Br)c2)cc1C(=O)c1ccc(Br)cc1,0.1,29.2*,-0.2,x,-20.8,-16.7
CCN(CC)c1ccc2cc(-c3nc4ccccc4n3C)c(=O)oc2c1,60.9*,125.8*,11.9,95.7,8.7,-115.0
O=C(NCc1ccc2c(c1)OCO2)c1nc(Cn2cc(Br)cn2)no1,x,-3.9,x,98.7,x,-12.5
CN(C)c1ccc(NC(=O)Cn2ncn3c(cc4ccccc43)c2=O)cc1,3.4,-3.1,-1.8,92.1,2.4,-23.6
CC(C)(C)OC(=O)N1CCN(CCNC(=O)c2ccccc2)CC1,x,-3.3,x,104.9,x,6.3
CCN1CCN(Cc2c(O)ccc3c2O/C(=C\C=C\c2ccccc2)C3=O)CC1,-251.8,-320.5,-43.6,114.5,-5.3,14.7
CN(C)CCCC(C)(O)C(C)(C)c1ccccc1 (configuration not stated),-2.8,-3.2,73.4*,93.0,3.3,2.1
O=C(Oc1cccc(C(=S)N2CCOCC2)c1)c1ccccc1,x,2.7,x,-24.4*,x,6.8
COc1ccccc1NCC(=O)N/N=C/c1c(O)ccc2ccccc12,x,-4.1,x,105.5,x,4.1
O=C(O)C1CCCCC1C(=O)Nc1nc(-c2ccc(Cl)s2)cs1 (configuration not stated),8.2,-3.7,16.9,87.9,70.1*,-12.8
NS(=O)(=O)c1ccc(NC(=O)c2cc(-c3cccs3)nc3ccccc23)cc1,-11.0,6.4,6.6,35.6*,3.7,-2.6
O=C(Nc1ccc(-c2nnn(CC(=O)N3CCN(C(=O)c4ccco4)CC3)n2)cc1)c1ccccc1F,-5.2,1.2,-0.6,x,19.8,-9.1
CCN1C(=O)N(S(=O)(=O)C(F)(F)F)[C@@H](c2ccccc2)C(C(=O)OC)=C1C,-0.4,34.8*,0.5,104.3,26.2,-6.5
Nc1ccn([C@@H]2O[C@H](CNCC3=CCOc4ccc(O)cc43)[C@@H](O)[C@H]2O)c(=O)n1,x,x,x,97.6,x,x
COCC(=O)Nc1ccc(OC)c(Cl)c1,2.0,2.5,2.4,113.7,-24.1,-6.9
N#CC1=C(N)C(C#N)(C#N)C(c2cccnc2)C2CC(c3ccccc3)CC=C12 (configuration not stated),-0.6,-42.9,-44.0,93.1,2.6,-14.0
CSc1nsc(/C=C/Nc2ccc(C)c(C)c2)c1C#N,-6.7,33.1*,-0.7,100.0,23.1,9.1
COc1ccc(-n2c(=S)[nH]c3sc4c(c3c2=O)CCN(C)C4)cc1,38.8,22.6*,13.7,x,3.2,1.1
COc1cc(C2C=C(c3cccs3)Nc3ncnn32)cc(OC)c1OC (configuration not stated),92.8*,x,20.3,102.3,4.9,-34.6
C[C@@H]1CN([C@H](C)CO)C(=O)CCCn2nncc2CO[C@H]1CN(C)Cc1ccc(-c2ccccc2)cc1,x,x,x,108.6,x,x

# High-throughput results as filed in PubChem.
